Experimental data from ChEMBL document CHEMBL1649062, “Integration of lead optimization with crystallography for a membrane-bound ion channel target: discovery of a new class of AMPA receptor positive allosteric modulators” (J Med Chem, 2011).
Active and inactive are the calls of the source.

Columns and labels:
[1] = Half life in cynomolgus monkey at 1 mg/kg, po; assay type: ADME, organism-based, Macaca fascicularis; parameters: dose 1 mg/kg, route oral; details: in vivo
[2] = Tmax in Gottingen minipig at 1 mg/kg, po; assay type: ADME, organism-based, Sus scrofa; parameters: dose 1 mg/kg, route oral; details: pig, in vivo
Summary of the method: (§1)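 Male animals, n = 3 per species, given single iv and oral doses: Sprague-Dawley rat 2.5 iv / 3 po mg/kg; beagle dog 0.25 / 0.5; Göttingen minipig 0.5 / 1; cynomolgus monkey 0.25 / 1. Blood sampled; Vss from iv; bioavailability and Vss as mean [range]; Tmax as median [range].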

[3] = Cmax in Swiss Beagle dog at 0.5 mg/kg, po; assay type: ADME, organism-based, Canis lupus familiaris; parameters: dose 0.5 mg/kg, route oral; details: in vivo
[4] = Half life in Sprague-Dawley rat at 2.5 mg/kg, iv; assay type: ADME, organism-based; parameters: dose 2.5 mg/kg, route intravenous; details: in vivo
Summary of the method: (§2)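 Male animals, n = 3 per species, given single iv and oral doses. Values are mean and range. Blood clearance is also expressed as % of liver blood flow, taken as (mL/min)/kg: rat 85, dog 31, minipig 30, cynomolgus monkey 44.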

[5] = Half life in Swiss Beagle dog at 0.25 mg/kg, iv; assay type: ADME, organism-based, Canis lupus familiaris; parameters: dose 0.25 mg/kg, route intravenous; details: in vivo; summary of the method: as §2
[6] = Half life in Sprague-Dawley rat at 3 mg/kg, po; assay type: ADME, organism-based; parameters: dose 3 mg/kg, route oral; details: in vivo
[7] = Cmax in Sprague-Dawley rat at 3 mg/kg, po; assay type: ADME, organism-based; parameters: dose 3 mg/kg, route oral; details: in vivo
[8] = Apparent permeability of the compound; assay type: ADME; details: not told
Summary of the method: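 Artificial membrane permeability: donor holds 10 mM sample in pH 7.05 phosphate buffer with 0.5% hydroxypropylcyclodextrin. Membrane is 1.8% phosphatidylcholine and 1% cholesterol in decane. Donor and acceptor concentrations measured by LCMS after 3 h at room temperature; permeability expressed in nm/s.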

[9] = tested on: Hepatocyte; assay: Intrinsic clearance in cryopreserved human hepatocytes assessed per gram of tissue; assay type: ADME, cell-based, Liver
Summary of the method: (§3)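 Cryopreserved hepatocytes at 70 000 cells/mL; intrinsic clearance expressed per gram of liver; single determination (human also n = 3).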

[10] = Intrinsic clearance in cryopreserved minipig hepatocytes assessed per gram of tissue; assay type: ADME, cell-based, Sus scrofa, Liver, Hepatocyte; details: pig; summary of the method: as §3
[11] = Oral bioavailability in Swiss Beagle dog at 0.5 mg/kg; assay type: ADME, organism-based, Canis lupus familiaris; details: in vivo; summary of the method: as §1
[12] = tested on: Sus scrofa; assay: Hepatic blood flow in Gottingen minipig at 0.5 mg/kg, iv and 1 mg/kg, po; assay type: ADME, organism-based, Liver; details: pig, in vivo; summary of the method: as §2
[13] = tested on: Cynomolgus monkey; assay: Hepatic blood flow in cynomolgus monkey at 0.25 mg/kg, iv and 1 mg/kg, po; assay type: ADME, organism-based, Macaca fascicularis, Liver; details: in vivo; summary of the method: as §2
[14] = tested on: Brain; assay: Drug level in Lister Hooded rat assessed per gram of tissue at 30 mg/kg, ip; assay type: ADME, organism-based; parameters: dose 30 mg/kg, route intraperitoneal; details: in vivo
Summary of the method: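 Male Lister Hooded rats pretreated 30 min before the maximal electroshock threshold test with compound or saline vehicle; picrotoxin served as positive control. Corneal current applied, CC50 about 60-70 mA, 0.1 ms. Brain levels measured in satellite rats sampled immediately after testing.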

[15] = in vivo; details: Sprague-Dawley, rat, po, 3 mg/kg
[16] = tested on: Brain; assay: Drug level in Lister Hooded rat assessed per gram of tissue at 1 mg/kg, ip; assay type: ADME, organism-based; parameters: dose 1 mg/kg, route intraperitoneal; details: in vivo
Summary of the method: (§4)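 Male Lister Hooded rats (n = 9-12/group) tested for reversal of a 24 h delay-induced deficit in novel object recognition. Significant doses flagged. Brain concentrations measured in the study animals at the end of the test.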

[17] = tested on: Brain; assay: Drug level in Lister Hooded rat assessed per gram of tissue at 3 mg/kg, ip; assay type: ADME, organism-based; parameters: dose 3 mg/kg, route intraperitoneal; details: in vivo; summary of the method: as §4
[18] = Cmax in rat at 3 mg/kg, po; assay type: ADME, organism-based; parameters: dose 3 mg/kg, route oral; details: in vivo
[19] = Oral bioavailability in cynomolgus monkey at 1 mg/kg; assay type: ADME, organism-based, Macaca fascicularis; details: in vivo; summary of the method: as §1
[20] = biological target: Cytochrome P450 2D6 (Homo sapiens, UniProt P10635); assay: Inhibition of human CYP2D6 by fluorescence assay; assay type: ADME
Sequence of Cytochrome P450 2D6 (P10635 whole entry): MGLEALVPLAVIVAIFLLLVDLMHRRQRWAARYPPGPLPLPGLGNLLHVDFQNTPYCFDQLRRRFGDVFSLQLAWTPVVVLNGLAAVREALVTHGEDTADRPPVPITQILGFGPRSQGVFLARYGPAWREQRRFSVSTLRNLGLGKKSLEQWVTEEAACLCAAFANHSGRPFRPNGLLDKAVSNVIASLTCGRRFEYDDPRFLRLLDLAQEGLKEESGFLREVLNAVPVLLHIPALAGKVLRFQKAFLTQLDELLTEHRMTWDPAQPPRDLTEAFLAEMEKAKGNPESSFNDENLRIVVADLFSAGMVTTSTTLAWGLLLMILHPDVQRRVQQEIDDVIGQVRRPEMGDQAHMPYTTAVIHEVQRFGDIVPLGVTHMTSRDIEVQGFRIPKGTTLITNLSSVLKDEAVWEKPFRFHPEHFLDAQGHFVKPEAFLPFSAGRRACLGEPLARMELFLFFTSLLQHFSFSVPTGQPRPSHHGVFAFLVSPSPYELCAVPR
Summary of the method: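 Recombinant human CYP bactosomes (0.1 mg/mL) in 50 mM potassium phosphate pH 7.4, preincubated 10 min at 37 °C with test compound (0.1-10 μM, 7 concentrations) and fluorogenic substrate. Substrates: ethoxyresorufin 0.5 μM (1A2), FCA 50 μM (2C9), BMC 10 μM (2C19), MMC 10 μM (2D6), DEF 1 μM or 7-BQ 25 μM (3A4). Reaction started with NADPH regenerating system; metabolite formation read over 10 min. IC50 from percent of control rate; miconazole control; triplicate.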

[21] = Cmax in cynomolgus monkey at 1 mg/kg, po; assay type: ADME, organism-based, Macaca fascicularis; parameters: dose 1 mg/kg, route oral; details: in vivo
[22] = Half life in cynomolgus monkey at 0.25 mg/kg, iv; assay type: ADME, organism-based, Macaca fascicularis; parameters: dose 0.25 mg/kg, route intravenous; details: in vivo; summary of the method: as §2
[23] = tested on: Canis familiaris; assay: Hepatic blood flow in Swiss Beagle dog at 0.25 mg/kg, iv and 0.5 mg/kg, po; assay type: ADME, organism-based, Canis lupus familiaris, Liver; details: in vivo; summary of the method: as §2
[24] = Volume of distribution at steady state in Swiss Beagle dog at 0.25 mg/kg, iv and 0.5 mg/kg, po; assay type: ADME, organism-based, Canis lupus familiaris; details: in vivo, read-out: Vdss; summary of the method: as §1
[25] = Tmax in cynomolgus monkey at 1 mg/kg, po; assay type: ADME, organism-based, Macaca fascicularis; parameters: dose 1 mg/kg, route oral; details: in vivo; summary of the method: as §1
[26] = Clearance in Swiss Beagle dog at 0.25 mg/kg, iv and 0.5 mg/kg, po; assay type: ADME, organism-based, Canis lupus familiaris; details: in vivo; summary of the method: as §2
[27] = tested on: Rattus norvegicus; assay: Cognitive enhancing effect in Lister Hooded rat assessed as reversal of 24 hrs delay-induced cognitive deficit at 0.3 mg/kg, ip by novel object recognition test
[28] = tested on: Hepatocyte; assay: Intrinsic clearance in cryopreserved rat hepatocytes assessed per gram of tissue; assay type: ADME, cell-based, Liver; summary of the method: as §3
[29] = Volume of distribution at steady state in cynomolgus monkey at 0.25 mg/kg, iv and 1 mg/kg, po; assay type: ADME, organism-based, Macaca fascicularis; details: in vivo, read-out: Vdss; summary of the method: as §1
[30] = tested on: Rattus norvegicus; assay: Cognitive enhancing effect in Wistar rat assessed as reversal of scopolamine-induced amnesic deficit at 10 to 30 mg/kg, ip by passive avoidance test
[31] = biological target: Voltage-gated inwardly rectifying potassium channel KCNH2 (Homo sapiens, UniProt Q12809); assay: Inhibition of human ERG at 10 uM
Sequence of Voltage-gated inwardly rectifying potassium channel KCNH2 (Q12809 whole entry): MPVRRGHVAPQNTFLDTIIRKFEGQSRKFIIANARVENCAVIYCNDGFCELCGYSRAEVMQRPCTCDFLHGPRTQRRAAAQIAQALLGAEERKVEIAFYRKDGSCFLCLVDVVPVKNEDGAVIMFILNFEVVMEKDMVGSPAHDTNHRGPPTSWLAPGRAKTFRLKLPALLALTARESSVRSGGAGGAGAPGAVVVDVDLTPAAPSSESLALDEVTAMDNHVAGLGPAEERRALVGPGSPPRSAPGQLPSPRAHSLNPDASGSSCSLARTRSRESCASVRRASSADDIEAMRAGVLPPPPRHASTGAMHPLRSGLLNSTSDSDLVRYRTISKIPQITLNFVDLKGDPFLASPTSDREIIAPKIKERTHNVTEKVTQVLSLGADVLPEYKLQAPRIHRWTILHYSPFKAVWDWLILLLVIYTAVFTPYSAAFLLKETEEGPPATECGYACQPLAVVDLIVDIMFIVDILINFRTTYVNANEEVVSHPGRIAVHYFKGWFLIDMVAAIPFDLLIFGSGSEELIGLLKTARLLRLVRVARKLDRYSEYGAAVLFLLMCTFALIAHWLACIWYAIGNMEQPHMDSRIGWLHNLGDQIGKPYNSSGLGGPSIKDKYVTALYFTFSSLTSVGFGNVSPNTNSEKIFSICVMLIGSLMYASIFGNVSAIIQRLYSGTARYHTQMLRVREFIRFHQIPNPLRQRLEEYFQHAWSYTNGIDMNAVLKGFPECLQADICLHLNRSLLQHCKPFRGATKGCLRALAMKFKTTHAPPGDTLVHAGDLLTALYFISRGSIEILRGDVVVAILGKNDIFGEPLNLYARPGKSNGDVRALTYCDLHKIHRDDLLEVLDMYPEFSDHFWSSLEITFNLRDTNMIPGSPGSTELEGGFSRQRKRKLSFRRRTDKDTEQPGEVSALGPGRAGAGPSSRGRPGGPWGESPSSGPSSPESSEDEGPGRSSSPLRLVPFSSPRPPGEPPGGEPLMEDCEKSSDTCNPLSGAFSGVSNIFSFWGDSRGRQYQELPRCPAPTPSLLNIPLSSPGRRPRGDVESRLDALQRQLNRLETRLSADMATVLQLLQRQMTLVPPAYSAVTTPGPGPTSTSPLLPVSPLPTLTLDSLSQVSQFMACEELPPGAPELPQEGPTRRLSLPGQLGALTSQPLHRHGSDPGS
Summary of the method: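 hERG tail current recorded from stably transfected cells, compound at a nominal 10 μM (stated as 3.6 μg/mL).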

[32] = biological target: T1, Glutamate receptor 2 (Homo sapiens, UniProt P42262); assay: Allosteric modulation of human recombinant GluA2 receptor flip isoform expressed in HEK293 cells at 10 uM by whole cell patch-clamp electrophysiology; assay type: cell-based
T1 sequence (P42262 whole entry, canonical isoform): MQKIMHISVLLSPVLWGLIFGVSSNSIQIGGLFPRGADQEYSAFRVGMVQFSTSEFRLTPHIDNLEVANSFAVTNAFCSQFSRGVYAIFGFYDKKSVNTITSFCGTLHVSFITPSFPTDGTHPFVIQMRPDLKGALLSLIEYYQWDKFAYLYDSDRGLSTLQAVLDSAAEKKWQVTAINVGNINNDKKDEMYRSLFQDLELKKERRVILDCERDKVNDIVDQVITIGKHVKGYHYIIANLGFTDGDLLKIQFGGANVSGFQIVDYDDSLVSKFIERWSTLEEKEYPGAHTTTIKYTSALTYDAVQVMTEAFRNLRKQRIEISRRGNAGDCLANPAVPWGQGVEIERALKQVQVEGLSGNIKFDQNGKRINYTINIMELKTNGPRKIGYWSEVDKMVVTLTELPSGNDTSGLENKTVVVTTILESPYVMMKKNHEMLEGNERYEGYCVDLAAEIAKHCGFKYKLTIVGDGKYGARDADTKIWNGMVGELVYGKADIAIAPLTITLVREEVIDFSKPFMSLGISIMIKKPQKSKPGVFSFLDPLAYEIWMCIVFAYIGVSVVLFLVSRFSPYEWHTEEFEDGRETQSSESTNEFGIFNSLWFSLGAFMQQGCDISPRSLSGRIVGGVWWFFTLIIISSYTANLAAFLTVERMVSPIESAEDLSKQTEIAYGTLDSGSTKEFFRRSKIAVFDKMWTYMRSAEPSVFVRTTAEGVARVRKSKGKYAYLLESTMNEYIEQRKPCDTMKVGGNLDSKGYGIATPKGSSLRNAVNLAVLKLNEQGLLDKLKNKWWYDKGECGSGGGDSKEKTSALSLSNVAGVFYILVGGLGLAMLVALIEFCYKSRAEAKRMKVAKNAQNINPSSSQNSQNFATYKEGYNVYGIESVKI
Summary of the method: (§5)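 Perforated-patch (amphotericin B) voltage clamp of HEK293 cells stably expressing human GluA2 flip (unedited) homotetramers, held at -60 mV. Extracellular solution in mM: 140 NaCl, 2 KCl, 1 MgCl2, 2 CaCl2, 12 HEPES, 10 D-glucose, pH 7.35. Currents evoked by 1 mM glutamate; compound at 100 nM or 10 μM. Read-out is percent increase in charge transfer (area under curve).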

[33] = Intrinsic clearance in cryopreserved rhesus monkey hepatocytes assessed per gram of tissue; assay type: ADME, Macaca mulatta, Liver, Hepatocyte
[34] = tested on: Rattus norvegicus; assay: Cognitive enhancing effect in Lister Hooded rat assessed as reversal of 24 hrs delay-induced cognitive deficit at 1 mg/kg, ip by novel object recognition test
[35] = biological target: T1, Glutamate receptor 2; assay: Allosteric modulation of human recombinant GluA2 receptor flip isoform expressed in HEK293 cells at 100 nM by whole cell patch-clamp electrophysiology; assay type: cell-based; summary of the method: as §5
[36] = Clearance in rat at 3 mg/kg, po; assay type: ADME, organism-based; parameters: dose 3 mg/kg, route oral; details: in vivo
Summary of the method: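 Rats dosed orally at 3 mg/kg; blood sampled via the hepatic portal vein and heart. Estimated clearance derived from in vivo hepatic extraction, taking rat liver blood flow as 85 (mL/min)/kg.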

[37] = Intrinsic clearance in cryopreserved dog hepatocytes assessed per gram of tissue; assay type: ADME, cell-based, Canis lupus familiaris, Liver, Hepatocyte; summary of the method: as §3

In the case of O=C(c1ccc(-n2nc(C(F)(F)F)c3c2CCCC3)cc1)N1CCCC1, the half-life [1] is reported as 1.4 h, the Tmax [2] is reported as 0.5 h and the Cmax [3] is reported as 14 ng/mL. The half-life [4] was 1.4 h, the half-life [5] was 1.3 h and the half-life [6] was 2.3 h. For the same compound, the Cmax [7] was 245 ng/mL, the Papp [8] was 41.5 ×10⁻⁶ cm/s and the CL [9] was 1.2 mL/min/g. It also gave a CL [10] of 7 mL/min/g, a bioavailability [11] of 12% and a QH [12] of 77%. For the same compound, the QH [13] was 86%, the Drug uptake [14] was 4686 ng/g and the bioavailability [15] was 54%. The Drug uptake [16] was 97 ng/g, the Drug uptake [17] was 542 ng/g and the Cmax [18] was 228 ng/mL. For the same compound, the bioavailability [19] was 2%, the IC50 [20] was 6 µM and the Cmax [21] was 5 ng/mL. For the same compound, the half-life [22] was 0.5 h, the QH [23] was 100% and the Vd [24] was 3.4 L/kg. For the same compound, the Tmax [25] was 1 h, the clearance [26] was 32 mL/min/kg and the Activity [27] was “Active”. For the same compound, the CL [28] was 2.3 mL/min/g, the Vd [29] was 1.6 L/kg and the Activity [30] was “Active”. The “inhibition (INH)” value [31] was “Not Active”, the Activity [32] was 600% and the CL [33] was greater than 50 mL/min/g. For the same compound, the Activity [34] was “Active”, the Activity [35] was 21% and the CL/F [36] was 12 mL/min/kg. It also gave a CL [37] of 2.6 mL/min/g.
